In ChEMBL document CHEMBL1137922, “Synthesis and activity of novel analogs of hemiasterlin as inhibitors of tubulin polymerization: modification of the A segment” (Bioorg Med Chem Lett, 2004):
The source made the active and inactive calls. The calls are words filed in the database; no cut-off is given here.

Tests used:
KB = assay: Concentration required to kill human epidermoid KBV1 cell lines containing very high levels of P-glycoprotein after 3 days of continuous exposure; type: functional, cell-based; conditions: 72 h
In short: (§1)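 KB-3-1, KB85 and KBV1 cells were plated at densities set to reach 60–90% confluence at analysis. Compounds were serially diluted in medium as 2× stocks and added in duplicate. After 3 days of incubation, cell survival was read by SRB assay and reported as IC50.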

Bos taurus [1] = species on record: Bos taurus; assay: Percent inhibition of bovine microtubule-assisted protein (MAP) rich tubulin polymerisation at concentration of 0.3 uM; (result for 2); type: functional
In short: (§2)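 Bovine MAP-rich tubulin (final 1.5 mg/mL) was prepared in cold PEM buffer (80 mM NaPIPES pH 6.9, 1 mM MgCl2, 1 mM EGTA) with 1 mM GTP and spun at 12,000g for 10 min at 4 C. It was added to duplicate compound wells (final 0.3 µM); controls held 0.3% DMSO. A340 was read every minute for 60 min at 24 C.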

KB 3-1 = assay: Concentration required to kill human epidermoid KB-3-1 cell lines containing very low levels of P-glycoprotein after 3 days of continuous exposure; type: functional, cell-based; conditions: KB 3-1, 72 h; in short: as §1
Bos taurus [2] = species on record: Bos taurus; assay: Percent inhibition of bovine microtubule-assisted protein (MAP) rich tubulin polymerisation at concentration of 0.3 uM; type: functional; in short: as §2
KB85 (Homo sapiens) = assay: Concentration required to kill human epidermoid KB85 cell lines containing moderate levels of P-glycoprotein after 3 days of continuous exposure; conditions: KB85, 72 h
Mus musculus [3] = assay: Minimum effective dose against Lox melanoma human xenograft models in athymic mice; type: functional
In short: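 Lox melanoma cells (1.5–7 × 10^6) were injected sc into athymic mice. At 80–100 mg tumour mass, animals were randomised into groups of 5 or 10 and dosed iv in saline. Tumour length and width were measured weekly, with mass = (L·W²)/2. Relative tumour growth and %T/C were calculated.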

Mus musculus [4] = assay: Minimum tolerated dose against Lox melanoma human xenograft models in athymic mice; type: functional
Mus musculus [5] = species on record: Mus musculus; assay: Effect at 1.5 mpk against DLD1 cell line expressing P-glycoprotein transporter in athymic mice; Active; type: functional, organism-based; conditions: DLD-1
Mus musculus [6] = species on record: Mus musculus; assay: Effect at 1.5 mpk against MX1W cell line expressing P-glycoprotein transporter in athymic mice; Active; type: functional, organism-based
Mus musculus [7] = species on record: Mus musculus; assay: Effect at 1.5 mpk against HCT-15 cell line expressing P-glycoprotein transporter in athymic mice; Active; type: functional, organism-based
Bos taurus [8] = species on record: Bos taurus; assay: Percent inhibition of bovine microtubule-assisted protein (MAP) rich tubulin polymerisation at concentration of 0.3 uM; Not applicable; type: functional; in short: as §2
Mus musculus [9] = species on record: Mus musculus; assay: Effect at 2 mpk against DLD1 cell line expressing P-glycoprotein transporter in athymic mice; Active; type: functional, organism-based; conditions: DLD-1
Mus musculus [10] = species on record: Mus musculus; assay: Effect at 2 mpk against MX1W cell line expressing P-glycoprotein transporter in athymic mice; Active; type: functional, organism-based
Mus musculus [11] = species on record: Mus musculus; assay: Effect at 2 mpk against HCT-15 cell line expressing P-glycoprotein transporter in athymic mice; Active; type: functional, organism-based

| SMILES | IC50 (KB) [nM] | Inhibition (Bos taurus [1]) [%] | IC50 (KB 3-1) [nM] | Inhibition (Bos taurus [2]) [%] | IC50 (KB85 (Homo sapiens)) [nM] | MED (Mus musculus [3]) [mpk] | MTD (Mus musculus [4]) [mpk] | Effect (Mus musculus [5]) | Effect (Mus musculus [6]) | Effect (Mus musculus [7]) | inhibition (Bos taurus [8]) | Effect (Mus musculus [9]) | Effect (Mus musculus [10]) | Effect (Mus musculus [11]) |
| --- | --- | --- | --- | --- | --- | --- | --- | --- | --- | --- | --- | --- | --- | --- |
| CN[C@H](C(=O)N[C@H](C(=O)N(C)[C@H](/C=C(\C)C(=O)O)C(C)C)C(C)(C)C)C(C)(C)c1cccc(-c2ccccc2)c1 | 149 | 84 | 1.9 | 86 | 5.4 |  |  |  |  |  |  |  |  |  |
| CN[C@H](C(=O)N[C@H](C(=O)N(C)[C@H](/C=C(\C)C(=O)O)C(C)C)C(C)(C)C)C(C)(C)c1cccc(C)c1 | 19 | 89 | 0.23 | 90 | 0.65 | <0.1 | 1.5 | Active | Active | Active |  |  |  |  |
| CN[C@@H](C(=O)N[C@H](C(=O)N(C)[C@H](/C=C(\C)C(=O)O)C(C)C)C(C)(C)C)C(C)(C)c1cccc(C)c1 | 446 | 89 | 7.9 | 88 | 19.9 |  |  |  |  |  |  |  |  |  |
| CN[C@H](C(=O)N[C@H](C(=O)N(C)[C@H](/C=C(\C)C(=O)O)C(C)C)C(C)(C)C)C(C)(C)c1cc(C(F)(F)F)cc(C(F)(F)F)c1 | 457 | 93 | 17 | 60 | 19 |  |  |  |  |  |  |  |  |  |
| CN[C@H](C(=O)N[C@H](C(=O)N(C)[C@H](/C=C(\C)C(=O)O)C(C)C)C(C)(C)C)C(C)(C)c1cccc(C(C)=O)c1 | 370 | 87 | 1.9 | 93 | 5.8 |  |  |  |  |  |  |  |  |  |
| CN[C@@H](C(=O)N[C@H](C(=O)N(C)[C@H](/C=C(\C)C(=O)O)C(C)C)C(C)(C)C)C(C)(C)c1ccc(C)cc1 | 1070 | 94 | 17 | 95 | 27.5 |  |  |  |  |  |  |  |  |  |
| CN[C@H](C(=O)N[C@H](C(=O)N(C)[C@H](/C=C(\C)C(=O)O)C(C)C)C(C)(C)C)C(C)(C)c1cn(C)c2ccccc12 [HEMIASTERLIN] | 76 |  | 0.3 |  | 1 |  |  |  |  |  | inactive |  |  |  |
| CCc1cccc(C(C)(C)[C@H](NC)C(=O)N[C@H](C(=O)N(C)[C@H](/C=C(\C)C(=O)O)C(C)C)C(C)(C)C)c1 | 62 | 90 | 0.79 | 88 | 1.8 |  |  |  |  |  |  |  |  |  |
| CN[C@H](C(=O)N[C@H](C(=O)N(C)[C@H](/C=C(\C)C(=O)O)C(C)C)C(C)(C)C)C(C)(C)c1cccc(F)c1 | 77 | 93 | 1 | 103 | 1.8 |  |  |  |  |  |  |  |  |  |
| CCOC(=O)/C(C)=C/[C@H](C(C)C)N(C)C(=O)[C@@H](NC(=O)[C@@H](NC)C(C)(C)c1cccc(C)c1)C(C)(C)C | 2410 | 94 | 21.9 | 58 | 525 |  |  |  |  |  |  |  |  |  |
| CN[C@H](C(=O)N[C@H](C(=O)N(C)[C@H](/C=C(\C)C(=O)O)C(C)C)C(C)(C)C)C(C)(C)c1cc(C)cc(C)c1 | 44 | 88 | 0.55 | 85 | 1.23 |  |  |  |  |  |  |  |  |  |
| CCOC(=O)/C(C)=C/[C@H](C(C)C)N(C)C(=O)[C@@H](NC(=O)[C@@H](NC)C(C)(C)c1ccc(C)c(C)c1)C(C)(C)C | 191 | 92 | 9.1 | 49 | 24 | 0.5 | >2 |  |  |  |  | Active | Active | Active |
